Test results reported in ChEMBL document CHEMBL1909507, “Substituted phenyl 4-(2-oxoimidazolidin-1-yl)benzenesulfonamides as antimitotics. Antiproliferative, antiangiogenic and antitumoral activity, and quantitative structure-activity relationships” (Eur J Med Chem, 2011).
Active and inactive are the calls of the source. The rule behind the calls is not given here.

Assays:
MDA-MB-231 [1] = assay: Displacement of N,N'-ethylenebis(iodoacetamide) from beta-tubulin colchicine-binding site in human MDA-MB-231 cells at 1000 times IC50 preincubated for 2 hrs before N,N'-ethylenebis(iodoacetamide) addition measured after 1.5 hrs by chemiluminescence assay; type: cell-based
Method in brief: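 EBI (100, final) was added for 1.5 h at 37 °C with drug present; control was 0.5% DMSO. Sonicated lysates (20 µg protein) were run on 10% SDS-PAGE and blotted with anti-β-tubulin TUB 2.1. The β-tubulin–EBI adduct was scored by ECL.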

M21 [2] = assay: Disruption of cytoskeleton microtubule structure of human M21 cells at 5 times IC50 after 16 hrs by indirect immunofluorescence assay; type: functional, cell-based
Method in brief: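 Cells were fixed in 3.7% formaldehyde, permeabilized with saponin, and stained with anti-β-tubulin TUB 2.1, Alexa-488 anti-mouse secondary and DAPI. Fluorescence microscopy was used for imaging.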

M21 [3] = assay: Cell cycle arrest in human M21 cells assessed as accumulation at G2/M phase at 5 times IC50 after 24 hrs using propidium iodide staining by flow cytometric analysis (reference value: 9%); type: functional
Method in brief: (§1)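 Cells were trypsinized, fixed in ice-cold ethanol, treated with RNase, and stained with propidium iodide (1 mg/mL stock) for 1 h on ice. Cell-cycle distribution was measured by flow cytometry.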

[4] = Toxicity against fertilized chicken embryo assessed as mortality at 3 ug, iv by CAM assay; type: organism-based, Gallus gallus; conditions: in vivo, read-out: Activity
Method in brief: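 HT-1080 fibrosarcoma cells (3.5 × 10⁵ cells/egg) grafted onto the chorioallantoic membrane of fertilized chicken eggs (10 days preincubation). On day 11, drug in DMSO diluted into excipient (ethanol:cremophor:PBS 6.25:6.25:87.5) given iv at 3 µg per egg. Chick mortality recorded over 7-day tumor growth period. Untreated eggs as negative controls and for normalization. Cumulative results from two independent experiments, 10–12 eggs each.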

M21 [5] = assay: Cell cycle arrest in human M21 cells assessed as accumulation at G0/G1 phase at 5 times IC50 after 24 hrs using propidium iodide staining by flow cytometric analysis (reference value: 61%); type: functional; method in brief: as §1
HT-1080 [6] = assay: Antitumor activity against human HT1080 cells xenografted in chicken chorioallantoic membrane assessed as inhibition of tumor growth at 1 to 3 ug, iv measured on day 17 by CAM assay; type: functional
Method in brief: (§2)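 Fertilized chicken eggs were incubated 10 days, then 3.5 × 10⁵ HT-1080 cells/egg were applied to the exposed chorioallantoic membrane. On day 11, drug was given iv in DMSO diluted in excipient (ethanol:cremophor:PBS 6.25:6.25:87.5). Read-out was tumor wet weight as % of untreated eggs, plus chick mortality. Data were pooled from two independent experiments of 10–12 eggs each.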

HT-1080 [7] = assay: Antiangiogenic activity in human HT1080 cells xenografted in chicken chorioallantoic membrane assessed as vascular disruption at 1 to 3 ug, iv measured on day 17 by CAM assay; type: functional
M21 [8] = assay: Cell cycle arrest in human M21 cells assessed as accumulation at S phase at 5 times IC50 after 24 hrs using propidium iodide staining by flow cytometric analysis (reference value: 30%); type: functional; method in brief: as §1
HT-1080 [9] = assay: Antiproliferative activity against human HT1080 after 48 hrs by SRB assay; type: functional, cell-based; conditions: HT-1080, 48 h
Method in brief: (§3)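 Adherent cells were seeded per line (e.g. HT-29 5000, M21 3500, MCF7 7500, CHO and CHO-VV 3-2 and CHO-TAX 5-6 1000 cells/well) and grown 24 h at 37 °C, 5% CO₂. DMSO-solubilized drug was diluted in medium and added at 1000–0.98 nM for 48 h. Cells were fixed with cold 10% TCA and stained with 0.1% sulforhodamine B, with absorbance read at 530–565 nm.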

L1210 = assay: Antiproliferative activity against mouse L1210 after 48 hrs by SRB assay; type: functional, cell-based; conditions: L1210, 48 h
K562 = assay: Antiproliferative activity against human K562 after 48 hrs by SRB assay; type: functional, cell-based; conditions: K562, 48 h
MCF7 = assay: Antiproliferative activity against human MCF7 cells after 48 hrs by SRB assay; type: functional, cell-based; conditions: MCF7, 48 h; method in brief: as §3
DU-145 = assay: Antiproliferative activity against human DU145 after 48 hrs by SRB assay; type: functional, cell-based; conditions: DU-145, 48 h
CHO-VV 3-2 [10] = assay: Ratio of IC50 for colchicine and vinblastine-resistant CHO-VV 3-2 cells to IC50 for CHO cells; type: functional, Cricetulus griseus
Method in brief: (§4)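 Each ratio is the IC50 in the resistant line divided by the IC50 in its parental line (CHO for CHO-TAX 5-6 and CHO-VV 3-2; CEM for CEM-VLB).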

MDA-MB-231 [11] = assay: Antiproliferative activity against human MDA-MB-231 after 48 hrs by SRB assay; type: functional, cell-based; conditions: MDA-MB-231, 48 h
SK-OV-3 = assay: Antiproliferative activity against human SKOV3 after 48 hrs by SRB assay; type: functional, cell-based; conditions: SK-OV-3, 48 h; method in brief: as §3
CHO-TAX 5-6 [12] = assay: Antiproliferative activity against paclitaxel-resistant CHO-TAX 5-6 cells after 48 hrs by SRB assay; type: functional, cell-based; conditions: Cricetulus griseus, CHO-TAX 5-6, 48 h; method in brief: as §3
[13] = Antiproliferative activity against mouse B16F0 after 48 hrs by SRB assay
CHO = assay: Antiproliferative activity against Chinese hamster CHO after 48 hrs by SRB assay; conditions: Cricetulus griseus
[14] = Antiproliferative activity against mouse P388D1 after 48 hrs by SRB assay; conditions: P388D1, 48 h
CCRF-CEM [15] = assay: Ratio of IC50 for human multidrug-resistant CEM/VLB cells to IC50 for human CEM cells; type: functional; method in brief: as §4
CHO-VV 3-2 [16] = assay: Antiproliferative activity against colchicine and vinblastine-resistant CHO-VV 3-2 cells after 48 hrs by SRB assay; type: functional, cell-based; conditions: Cricetulus griseus, CHO-VV 3-2, 48 h; method in brief: as §3
HT-1080 [17] = assay: Antitumor activity against human HT1080 cells xenografted in chicken chorioallantoic membrane assessed as inhibition of tumor growth at 3 ug, iv measured on day 17 by CAM assay; type: functional; method in brief: as §2
[18] = Antiproliferative activity against human multidrug-resistant CEM/VLB cells after 48 hrs by SRB assay; type: functional
CCRF-CEM [19] = assay: Antiproliferative activity against human CEM after 48 hrs by SRB assay; type: functional, cell-based
CHO-TAX 5-6 [20] = assay: Ratio of IC50 for paclitaxel-resistant CHO-TAX 5-6 cells to IC50 for CHO cells; type: functional, Cricetulus griseus; method in brief: as §4
M21 [21] = assay: Antiproliferative activity against human M21 cells after 48 hrs by SRB assay; type: functional, cell-based; conditions: M21, 48 h; method in brief: as §3
HT-29 = assay: Antiproliferative activity against human HT-29 cells after 48 hrs by SRB assay; type: functional, cell-based; conditions: HT-29, 48 h; method in brief: as §3

## COc1ccc(/C=C\c2cc(OC)c(OC)c(OC)c2)cc1O [COMBRETASTATIN A4]
MDA-MB-231 [1]
  Activity: Active
M21 [2]
  Activity: Active
M21 [3]
  Activity: 98%
[4]
  mortality: 45%
M21 [5]
  Activity: 2%
HT-1080 [6]
  growth inhibition (GI): 45%
HT-1080 [7]
  Activity: 48%
M21 [8]
  Activity: 0%

## Cc1cc(C)cc(NS(=O)(=O)c2ccc(N3CCNC3=O)cc2)c1
HT-1080 [9]
  IC50: 150 nM
L1210
  IC50: 110 nM
MDA-MB-231 [1]
  Activity: Active
K562
  IC50: 110 nM
MCF7
  IC50: 100 nM
DU-145
  IC50: 430 nM
M21 [2]
  Activity: Active
CHO-VV 3-2 [10]
  Ratio IC50: 1.2
MDA-MB-231 [11]
  IC50: 1220 nM
M21 [3]
  Activity: 78%
SK-OV-3
  IC50: 190 nM
CHO-TAX 5-6 [12]
  IC50: 120 nM
[13]
  IC50: 260 nM
CHO
  IC50: 210 nM
[4]
  mortality: 8%
[14]
  IC50: 210 nM
CCRF-CEM [15]
  Ratio IC50: 2.4
M21 [5]
  Activity: 1%
CHO-VV 3-2 [16]
  IC50: 250 nM
HT-1080 [17]
  inhibition: inactive
[18]
  IC50: 400 nM
CCRF-CEM [19]
  IC50: 170 nM
CHO-TAX 5-6 [20]
  Ratio IC50: 0.57
M21 [21]
  IC50: 63 nM
HT-29
  IC50: 82 nM
M21 [8]
  Activity: 21%
